The results in this text go back to ChEMBL document CHEMBL1155733, “Flavonoid, iridoid, and lignan glycosides from Putoria calabrica” (J Nat Prod, 2001).

SMILES strings stand for the structures. pIC50: −log10 of the molar value. The source made the active and inactive calls. No cut-off for these calls is given here.

Assay [1] can be described thus: Antioxidant activity assessed as radical scavenging activity in FMLP-stimulated human PMNC by chemiluminescence assay. It counts as functional. The method in brief:
(§1)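 Human PMNs in HBSS (5 × 10⁶ cells/ml) preincubated 30 min at 37 °C with luminol (0.2 mM, as added) and test solution (ethanol stock diluted in HBSS). Stimulated with FMLP (0.5 μM, as added). Luminol-enhanced chemiluminescence recorded in cpm for 15 min at 37 °C. Area under the curve expressed as % of compound-free control; five measurements per concentration, averaged. Quercetin served as positive control.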

The species named for the next assay is Homo sapiens. In words: Antioxidant activity assessed as radical scavenging activity in FMLP-stimulated human PMNC up to 30 uM by chemiluminescence assay. It counts as functional. The method in brief:
as §1

On to `C[C@@H]1O[C@@H](O[C@H]2[C@H](Oc3c(-c4ccc(O)c(O)c4)oc4cc(O[C@@H]5O[C@H](CO)[C@@H](O)[C@H](O)[C@H]5O)cc(O)c4c3=O)OC[C@H](O)[C@@H]2O)[C@H](O)[C@H](O)[C@H]1O` [CALABRICOSIDE A], for which, in assay [1], the pIC50 is 6.60.

Turning to `O=c1c(O)c(-c2ccc(O)c(O)c2)oc2cc(O)cc(O)c12` [QUERCETIN], in assay [1], the pIC50 was 6.30.

Take `O=C(O)C1=CO[C@@H](O[C@@H]2O[C@H](CO)[C@@H](O)[C@H](O)[C@H]2O)[C@@H]2C(CO)=C[C@@H](O)[C@H]12`: the outcome in the assay filed under Homo sapiens was inactive.

For the molecule `C[C@@H]1O[C@@H](O[C@H]2[C@H](Oc3c(-c4ccc(O)c(O)c4)oc4cc(O[C@@H]5O[C@H](CO)[C@@H](O)[C@H](O)[C@H]5O)cc(O)c4c3=O)OC[C@H](O)[C@@H]2O)[C@H](O)[C@H](O)[C@H]1OC(=O)/C=C/c1ccc(O)c(O)c1` [CALABRICOSIDE B], the pIC50 in assay [1] was 6.52.

On to `CSC(=O)OCC1=C[C@H](O)[C@H]2C(C(=O)O)=CO[C@@H](O[C@@H]3O[C@@H](CO)[C@@H](O)[C@@H](O)[C@H]3O)[C@H]12`, for which, in the assay filed under Homo sapiens, the outcome was inactive.

In the case of `COc1cc(C[C@H]2CO[C@@H](c3ccc(O[C@@H]4O[C@H](CO)[C@@H](O)[C@H](O)[C@H]4O)c(OC)c3)[C@H]2CO)ccc1O[C@@H]1O[C@H](CO)[C@@H](O)[C@H](O)[C@H]1O`, the result in the assay listed under Homo sapiens was inactive.

As to `CSC(=O)OCC1=C[C@@H]2OC(=O)C3=CO[C@@H](O[C@@H]4O[C@H](CO)[C@@H](O)[C@H](O)[C@H]4O)[C@H]1[C@@H]32`, the outcome in the assay listed under Homo sapiens was inactive.

On to `O=C1O[C@H]2C=C(CO)[C@H]3[C@H](O[C@@H]4O[C@H](CO)[C@@H](O)[C@H](O)[C@H]4O)OC=C1[C@H]32`, for which, in the assay listed under Homo sapiens, the outcome was inactive.

`CC(=O)OCC1=C[C@H](O)[C@@H]2C(C(=O)O)=CO[C@@H](O[C@H]3O[C@@H](CO)[C@H](O)[C@@H](O)[C@@H]3O)[C@H]12`: the outcome in the assay filed under Homo sapiens was inactive.

As for `COc1cc([C@H]2OC[C@H]3[C@@H]2CO[C@@H]3c2cc(OC)c(O[C@@H]3O[C@H](CO)[C@@H](O)[C@H](O)[C@H]3O)c(OC)c2)cc(OC)c1O[C@@H]1O[C@H](CO)[C@@H](O)[C@H](O)[C@H]1O`, the result in the assay listed under Homo sapiens was inactive.

As for `CC(=O)OCC1=C[C@@H]2OC(=O)C3=CO[C@@H](O[C@@H]4O[C@H](CO)[C@@H](O)[C@H](O)[C@H]4O)[C@H]1[C@@H]32`, the result in the assay filed under Homo sapiens was inactive.

Regarding `O=C(O)C1=CO[C@@H](O[C@@H]2O[C@H](CO)[C@@H](O)[C@H](O)[C@H]2O)[C@@H]2C(CO)=CC[C@H]12`, in the assay filed under Homo sapiens, the result was inactive.
